Values after ≈ are worked out from the molar mass of the structure shown. Active and inactive are the calls of the source. The rule behind the calls is not given here.
Columns and labels:
[1] = test system: HeLa; experiment: Cytostatic activity against human HeLa cells assessed as growth inhibition after 72 hrs by colorimetric method; format: functional; settings: read-out: ED50 (the source's name)
Summary of the method: (§1)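 HeLa or KB cells at 10⁵ cells/mL in Minimal Medium Eagle with 10% fetal calf serum were incubated at 37 °C in Leighton tubes. After the cells attached (2-3 h), compound was added in sterile saline with 0.05% Tween 80, making up 10% of the final volume. After 72 h at 37 °C, growth was read as cell protein (Oyama–Eagle colorimetric method). 6-Mercaptopurine was the positive control. ED₅₀ was derived.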

[2] = test system: KB; experiment: Cytostatic activity against human KB cells assessed as growth inhibition after 72 hrs by colorimetric method; format: functional; settings: read-out: ED50 (the source's name); summary of the method: as §1
[3] = test system: Ehrlich; experiment: Inhibition of DNA synthesis in mouse Ehrlich ascite carcinoma cells assessed as incorporation of [3H]thymidine after 1.5 hrs by liquid scintillation spectrophotometer; format: functional, cell-based
Summary of the method: (§2)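 Ehrlich ascites cells were taken from mice bearing 7-day nonbloody tumors, washed in saline, and resuspended at 5×10⁵ cells/mL in Eagle Spinner medium with 10% fetal calf serum. They were stirred 1.5 h at 37 °C with compound and one labelled precursor: [¹⁴C]glucose 0.2 μCi, [³H]thymidine 0.1 μCi, [³H]uridine 0.5 μCi, or [³H]proline. Then 1 mL samples were diluted in cold saline and pelleted.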

[4] = test system: Ehrlich; experiment: Inhibition of RNA synthesis in mouse Ehrlich ascite carcinoma cells assessed as incorporation of [3H]uridine after 1.5 hrs by liquid scintillation spectrophotometer; format: functional, cell-based; summary of the method: as §2
[5] = test system: Ehrlich; experiment: Inhibition of protein synthesis in mouse Ehrlich ascite carcinoma cells assessed as incorporation of [3H]proline after 1.5 hrs by liquid scintillation spectrophotometer; format: functional, cell-based; summary of the method: as §2
[6] = test system: Ehrlich; experiment: Inhibition of [3H]glucose uptake in mouse Ehrlich ascite carcinoma cells after 1.5 hrs by liquid scintillation spectrophotometer; format: functional, cell-based; settings: in the assay text read “[14C]glucose” for “[3H]glucose”; summary of the method: as §2
[7] = test system: Ehrlich; experiment: Irreversible inhibition of DNA synthesis in mouse Ehrlich ascite carcinoma cells assessed as incorporation of [3H]thymidine at 10 ug/ml after 1.5 hrs by liquid scintillation spectrophotometer; format: functional, cell-based
Summary of the method: (§3)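 For reversibility, Ehrlich ascites cells were preincubated 1.5 h at 37 °C with or without 10 μg/mL quinone. They were washed in saline at room temperature and resuspended in fresh Eagle Spinner medium. They were then incubated at 37 °C with radiolabelled glucose, thymidine, uridine or proline at the same amounts as the direct assay. Samples were taken over time to follow incorporation.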

[8] = test system: Ehrlich; experiment: Irreversible inhibition of RNA synthesis in mouse Ehrlich ascite carcinoma cells assessed as incorporation of [3H]uridine at 10 ug/ml after 1.5 hrs by liquid scintillation spectrophotometer; format: functional, cell-based; summary of the method: as §3
[9] = test system: Ehrlich; experiment: Irreversible inhibition of protein synthesis in mouse Ehrlich ascite carcinoma cells assessed as incorporation of [3H]proline at 10 ug/ml after 1.5 hrs by liquid scintillation spectrophotometer; format: functional, cell-based; summary of the method: as §3
[10] = test system: Ehrlich; experiment: Irreversible inhibition of [3H]glucose uptake in mouse Ehrlich ascite carcinoma cells at 10 ug/ml after 1.5 hrs by liquid scintillation spectrophotometer; format: functional, cell-based; settings: in the assay text read “[14C]glucose” for “[3H]glucose”; summary of the method: as §3

Row | Compound | EC50 [1] [µg/mL] | EC50 [2] [µg/mL] | inhibition [3] | inhibition [4] | inhibition [5] | inhibition [6] | inhibition [7] | inhibition [8] | inhibition [9] | inhibition [10]
1 | COC(=O)C(C)n1n[n+]([O-])c2cc(C)c(C)cc21 (stereo not given) | > 100 | > 100 |  |  |  |  |  |  |  | 
2 | CC1=CC(=O)c2nn(C)nc2C1=O | 0.3 (≈ 1.69 µM) | 2.5 (≈ 14.1 µM) | Active | Active | Active | Active |  |  |  | 
3 | Cc1cc2c(cc1C)[n+]([O-])nn2Cc1ccccc1 | > 100 | > 100 |  |  |  |  |  |  |  | 
4 | COC(=O)C(C)n1nc2c(n1)C(=O)C(C)=C(C)C2=O (stereo not given) | 0.9 (≈ 3.42 µM) | 3.5 (≈ 13.3 µM) | Active | Active | Active | Active |  |  |  | 
5 | COC(=O)Cn1n[n+]([O-])c2cc(C)c(C)cc21 | > 100 | > 100 |  |  |  |  |  |  |  | 
6 | Cc1cc2c(cc1C)[n+]([O-])nn2C | > 100 | > 100 |  |  |  |  |  |  |  | 
7 | COC(=O)Cn1nc2c(n1)C(=O)C(C)=CC2=O | 0.5 (≈ 2.13 µM) | 1.5 (≈ 6.38 µM) | Active | Active | Active | Active | Active | Active | Active | Active
8 | CC1=C(C)C(=O)c2nn(C)nc2C1=O | 0.5 (≈ 2.62 µM) | 3 (≈ 15.7 µM) | Active | Active | Active | Active |  |  |  | 
9 | CC1=C(C)C(=O)c2nn(Cc3ccccc3)nc2C1=O | 0.8 (≈ 2.99 µM) | 3.5 (≈ 13.1 µM) | Active | Active | Active | Active |  |  |  | 
10 | COC(=O)Cn1nc2c(n1)C(=O)C(C)=C(C)C2=O | 1 (≈ 4.01 µM) | 4 (≈ 16 µM) | Active | Active | Active | Active |  |  |  | 
11 | Sc1ncnc2nc[nH]c12 [MERCAPTOPURINE ANHYDROUS] | 0.1 (≈ 0.657 µM) | 0.1 (≈ 0.657 µM) |  |  |  |  |  |  |  | 
